Results as given in ChEMBL document CHEMBL3097988, “Synthesis and characterization of new N-(4-(4-chloro-1H-imidazol-1-yl)-3-methoxyphenyl)amide/sulfonamide derivatives as possible antimicrobial and antitubercular agents” (2014).
In brackets after ≈: the same amount, converted by molar mass.

Experiments:
Assay type in all cases: functional
[1] = tested on: Mycobacterium tuberculosis; assay: Antimicrobial activity against Mycobacterium tuberculosis H37Rv ATCC 27294 at 1 to 100 ug/ml after 7 days by resazurin assay
How it was run: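 Preliminary screen at three concentrations (1, 10 and 100) by resazurin microtitre assay. Cultures were grown in Middlebrook 7H9 with 10% OADC, and compounds came from 2 mg/mL DMF stocks with DMF controls. Plates were incubated 7 days at 37 °C, and resazurin colour was read after 1 h. Inhibition was scored as no blue-to-pink change.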

[2] = tested on: Mycobacterium tuberculosis; assay: Antimicrobial activity against Mycobacterium tuberculosis H37Rv ATCC 27294 after 7 days by resazurin assay; conditions: H37Rv ATCC 27294, 168 h
How it was run: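 Resazurin microtitre assay. Cultures were grown in Middlebrook 7H9 with 10% OADC and added to fresh medium in 96-well plates. Test compounds came from 2 mg/mL DMF stocks, with DMF-only controls. Plates were incubated 7 days at 37 °C, then resazurin was added and read after 1 h at 37 °C. MIC was the lowest concentration preventing the blue-to-pink change.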

Escherichia coli = assay: Antimicrobial activity against Escherichia coli ATCC 25922 after 16 to 18 hrs by […]
Candida albicans = assay: Antimicrobial activity against Candida albicans after 3 to 4 days by serial plate dilution method
How it was run: (§1)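 Fungal MIC by serial plate dilution. Sabouraud agar (peptone, D-glucose, agar; pH 5.7) plates seeded with saline spore suspension, dried 1 h at 37 °C. Wells punched and filled with compound in DMSO; DMSO-only control. Triplicate plates held 3–4 days at 37 °C; inhibition zone diameter measured. Amphotericin B positive control. Tested range […] per mL.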

Rhizopus = assay: Antimicrobial activity against Rhizopus sp. after 3 to 4 days by serial plate dilution method; how it was run: as §1
Aspergillus flavus = assay: Antimicrobial activity against Aspergillus flavus after 3 to 4 days by serial plate dilution method; how it was run: as §1
[3] = tested on: Mycolicibacterium fortuitum; assay: Antimicrobial activity against Mycobacterium fortuitum ATCC 19542 after 7 days by resazurin assay; conditions: ATCC 19542, 168 h
Klebsiella pneumoniae [4] = assay: Antimicrobial activity against Klebsiella pneumoniae ATCC 13883 after 16 to 18 hrs by serial plate dilution method
How it was run: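 Bacterial MIC by serial dilution in Mueller-Hinton broth adjusted to pH 5.0 with phosphate buffer. Tubes inoculated with standardized bacterial suspension, incubated 16–18 h at 37 °C. MIC read as lowest concentration with no visible growth. Range […] per mL. DMSO as negative control, ciprofloxacin as positive control.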

Klebsiella pneumoniae [5] = assay: Ratio of ciprofloxacin MIC to compound MIC for Klebsiella pneumoniae ATCC 13883
Staphylococcus aureus [6] = assay: Antimicrobial activity against Staphylococcus aureus ATCC 25923 after 16 to 18 hrs by […]
Staphylococcus aureus [7] = assay: Ratio of ciprofloxacin MIC to compound MIC for Staphylococcus aureus ATCC 25923
[8] = tested on: Mycolicibacterium smegmatis; assay: Antimicrobial activity against Mycobacterium smegmatis (MC2) ATCC 19420 after 7 days by resazurin assay; conditions: (MC2) ATCC 19420, 168 h

COc1cc(NS(=O)(=O)Cc2cccc(C(F)(F)F)c2)ccc1-n1cnc(Cl)c1
inhibition (INH) [1]: 90% | MIC [2]: 1.25 µg/mL (≈ 2.8 µM) | MIC (Escherichia coli): 64 µg/mL (≈ 144 µM) | MIC (Candida albicans): 64 µg/mL (≈ 144 µM) | MIC (Rhizopus): 128 µg/mL (≈ 287 µM) | MIC (Aspergillus flavus): 32 µg/mL (≈ 71.8 µM) | MIC [3]: 10 µg/mL (≈ 22.4 µM) | MIC (Klebsiella pneumoniae [4]): 4 µg/mL (≈ 8.97 µM) | Ratio (Klebsiella pneumoniae [5]): 2 | MIC (Staphylococcus aureus [6]): 4 µg/mL (≈ 8.97 µM) | Ratio (Staphylococcus aureus [7]): 1

COc1cc(NS(=O)(=O)c2cc(F)cc(C(F)(F)F)c2)ccc1-n1cnc(Cl)c1
inhibition (INH) [1]: 95% | MIC [2]: 0.625 µg/mL (≈ 1.39 µM) | MIC (Escherichia coli): 4 µg/mL (≈ 8.89 µM) | MIC (Candida albicans): 8 µg/mL (≈ 17.8 µM) | MIC (Rhizopus): 16 µg/mL (≈ 35.6 µM) | MIC (Aspergillus flavus): 8 µg/mL (≈ 17.8 µM) | MIC [3]: 10 µg/mL (≈ 22.2 µM) | MIC (Klebsiella pneumoniae [4]): 8 µg/mL (≈ 17.8 µM) | Ratio (Klebsiella pneumoniae [5]): 1 | MIC (Staphylococcus aureus [6]): 4 µg/mL (≈ 8.89 µM) | Ratio (Staphylococcus aureus [7]): 1 | MIC [8]: 10 µg/mL (≈ 22.2 µM)

COc1cc(NS(=O)(=O)c2ccc(C(F)(F)F)cc2)ccc1-n1cnc(Cl)c1
inhibition (INH) [1]: 95% | MIC [2]: 0.625 µg/mL (≈ 1.45 µM) | MIC (Escherichia coli): 16 µg/mL (≈ 37.1 µM) | MIC (Candida albicans): 8 µg/mL (≈ 18.5 µM) | MIC (Rhizopus): 16 µg/mL (≈ 37.1 µM) | MIC (Aspergillus flavus): 16 µg/mL (≈ 37.1 µM) | MIC [3]: 10 µg/mL (≈ 23.2 µM) | MIC (Klebsiella pneumoniae [4]): 8 µg/mL (≈ 18.5 µM) | Ratio (Klebsiella pneumoniae [5]): 1 | MIC (Staphylococcus aureus [6]): 4 µg/mL (≈ 9.26 µM) | Ratio (Staphylococcus aureus [7]): 1 | MIC [8]: 1.25 µg/mL (≈ 2.89 µM)

COc1cc(NS(=O)(=O)c2c(F)ccc(C(F)(F)F)c2Cl)ccc1-n1cnc(Cl)c1
inhibition (INH) [1]: 90% | MIC [2]: 0.625 µg/mL (≈ 1.29 µM) | MIC (Escherichia coli): 4 µg/mL (≈ 8.26 µM) | MIC (Candida albicans): 8 µg/mL (≈ 16.5 µM) | MIC (Rhizopus): 16 µg/mL (≈ 33 µM) | MIC (Aspergillus flavus): 16 µg/mL (≈ 33 µM) | MIC [3]: 10 µg/mL (≈ 20.7 µM) | MIC (Klebsiella pneumoniae [4]): 8 µg/mL (≈ 16.5 µM) | Ratio (Klebsiella pneumoniae [5]): 1 | MIC (Staphylococcus aureus [6]): 4 µg/mL (≈ 8.26 µM) | Ratio (Staphylococcus aureus [7]): 1 | MIC [8]: 1.25 µg/mL (≈ 2.58 µM)
